One may read the MIC as the lowest concentration that inhibits growth of the organism. Read a low MIC as inhibition by little substance.

In brackets after ≈: the same amount, converted by molar mass. Bounds are passed on as bounds.

Format in all cases: functional
The test system of assay [1] is Fusarium verticillioides. In words: Antifungal activity against Fusarium moniliforme YM3067 after 72 hrs by disk diffusion method. In a few lines:
(§1)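 Paper-disk diffusion. Fungi grown on PDA at 28 °C; spores mixed into melted PDA at 1 × 10^6 spores/mL and poured into plates. Compounds in 50% aqueous DMSO, serially double diluted from 500 to 15.63 µg/mL, loaded onto sterile 6 mm paper disks. Dried disks placed on agar, incubated 28 °C for 72 h, inhibition zones then measured.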

The subject of assay [2] is Botrytis cinerea. The experiment in a line: Antifungal activity against Botrytis cinerea YM3061 after 72 hrs by disk diffusion method. In a few lines:
as §1

Assay [3] relates to Fusarium avenaceum. In words: Antifungal activity against Fusarium avenaceum YM3065 after 72 hrs by disk diffusion method. In a few lines:
as §1
On the technique in general: Agar diffusion results depend on both activity and mobility in agar.

Assay [4] deals with Talaromyces islandicus. The experiment in a line: Antifungal activity against Penicillium islandicum YM3104 after 72 hrs by disk diffusion method. The essentials: as §1
The subject of assay [5] is Aspergillus niger. The experiment in a line: Antifungal activity against Aspergillus niger YM3029 after 72 hrs by disk diffusion method. In a few lines:
as §1

Assay [6] relates to Ophiostoma minus. The experiment in a line: Antifungal activity against Ophiostoma minus YM3429 after 72 hrs by disk diffusion method. The essentials:
as §1

For assay [7], the system named is Bipolaris maydis. In words: Antifungal activity against Helminthosporium maydis YM3076 after 72 hrs by disk diffusion method. The essentials: as §1

Turning to `C[C@@H]1C[C@@H](O)[C@@H](O)/C=C/C=C\C(=O)O1`, the MIC in assay [1] is over 500 µg/mL; in assay [2], 500 µg/mL (≈ 2520 µM); in assay [3] it was over 500 µg/mL; in assay [4], over 500 µg/mL; in assay [5], 125 µg/mL (≈ 631 µM); in assay [6], over 500 µg/mL. Further, the minimum inhibitory concentration (MIC) in assay [7] came to 500 µg/mL (≈ 2520 µM).

For the molecule `CC(=O)O[C@@H]1C[C@@H](C)OC(=O)CC[C@H](O)CC1=O`, the MIC in assay [1] is over 500 µg/mL; in assay [2] it was 250 µg/mL (≈ 968 µM); in assay [3], over 500 µg/mL; in assay [4] it was 250 µg/mL (≈ 968 µM); in assay [5], 125 µg/mL (≈ 484 µM); in assay [6], over 500 µg/mL. Also, the MIC in assay [7] came out at 500 µg/mL (≈ 1940 µM).

As to `CC(=O)O[C@H]1/C=C/[C@@H]2O[C@@H]2C(=O)O[C@H](C)C[C@H]1O` [7ALPHA-ACETOXYMULTIPLOLIDE A], the MIC in assay [1] was over 500 µg/mL; in assay [2] it was over 500 µg/mL; in assay [3], over 500 µg/mL; in assay [4], over 500 µg/mL; in assay [5] it was 125 µg/mL (≈ 488 µM); in assay [6] it was over 500 µg/mL. In assay [7], this molecule came in with an MIC of over 500 µg/mL.

`CC(=O)O[C@@H]1C[C@@H](C)OC(=O)[C@H]2O[C@H]2/C=C/[C@@H]1O` [8ALPHA-ACETOXYMULTIPLOLIDE A]: the MIC was 500 µg/mL (≈ 1950 µM) in assay [1]; 62.5 µg/mL (≈ 244 µM) in assay [2]; over 500 µg/mL in assay [3]; 250 µg/mL (≈ 976 µM) in assay [4]; 125 µg/mL (≈ 488 µM) in assay [5]; 31.2 µg/mL (≈ 122 µM) in assay [6]. This molecule also yielded an MIC in assay [7] of 500 µg/mL (≈ 1950 µM).

`C[C@@H]1C[C@@H](O)[C@@H](O)/C=C/[C@@H]2O[C@@H]2C(=O)O1` [MULTIPLOLIDE A]: the MIC in assay [1] was over 500 µg/mL; in assay [2], over 500 µg/mL; in assay [3], over 500 µg/mL; in assay [4] it was 250 µg/mL (≈ 1170 µM); in assay [5], 250 µg/mL (≈ 1170 µM); in assay [6], over 500 µg/mL. In addition, the MIC in assay [7] stood at 500 µg/mL (≈ 2330 µM).

For the molecule NYSTATIN, the MIC was found to be 62.5 µg/mL in assay [1]; 31.2 µg/mL in assay [2]; 62.5 µg/mL in assay [3]; 15.6 µg/mL in assay [4]; 15.6 µg/mL in assay [5]; 31.2 µg/mL in assay [6]. The molecule further came in with a minimum inhibitory concentration (MIC) in assay [7] of 31.2 µg/mL.
